Laboratory results reported in the EternaBench riboswitch data.

System: MS2 coat protein
Assay: apparent Kd, MS2 coat protein; higher = weaker binding; RNA-MaP array; FMN 200 µM where present
Procedure, shortened: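 Designs on Illumina sequencing-chip clusters, transcribed by stalled E. coli RNA polymerase, were exposed to SNAP-549-labelled MS2 coat protein in doubling steps from 0.7 or 1.5 nM up to 3 µM, without and then with constant ligand. The buffer held 100 mM Tris-HCl pH 7.5, 80 mM KCl, 4 mM MgCl2, BSA, DTT, yeast tRNA and Tween-20. Apparent Kd values are medians of filtered per-cluster binding-curve fits to green signal normalised to red-channel RNA signal and control-cluster median Fmax.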

[1] = designed as: ON switch for flavin mononucleotide, no ligand
[2] = ligand present: flavin mononucleotide, designed as: ON switch for flavin mononucleotide
[3] = designed as: OFF switch for flavin mononucleotide, no ligand
[4] = ligand present: flavin mononucleotide, designed as: OFF switch for flavin mononucleotide

Row | Sequence | apparent Kd [1] | apparent Kd [2] | apparent Kd [3] | apparent Kd [4]
1 | GGACGUCACAUUAACAUGAGGAUCACCCAUGUCUCUUGACAUGAGGAUAUGGAUCCUAAUUGGAUCCAGAAGGCAUGGACGUCC | 1220 nM | 97.2 nM | – | –
2 | CGCUACGUUUCGUAGCAGCUAGGUGAGGAUAUUCAAUUUUUCACAUGAGGAUCACCCAUGUAUGUGAAGAAGGCGCCUAGAAAU | 10.7 nM | 4.96 nM | – | –
3 | GUGUAGAUAGGAUAUGCAUGAGUCUAGCGAAGCUAGGCUCUACAUGAGGAUCACCCAUGUAGAAGGGUCUACAC | – | – | 20.6 nM | 17.2 nM
4 | AAAGUGUCAGGAUAUACAUGAGGAUCACCCAUGUAUCUUUUUGAUCGUAGGGUGCACCGUAGAAGGGACACUCC | – | – | 27.4 nM | 37.1 nM
5 | GCCUGCCGUGGCACGGUAGCACCGGAGGAUAUCCGCGUCGGUCAUGACAUGAGGAUCACCCAUGUGGAGAAGGCUGGUUUGUCC | – | – | 10.8 nM | 21.2 nM
6 | AGAAACUACGAGAAGGACAUGUGGUCCUUCAGUUACAUGAGGAUCACCCAUGUAGGAUAUCGUAGUUUCAGGAUCGUGAGAUCC | – | – | 42 nM | 12.5 nM
7 | AUUCGUGAGUAGGAUAUGCUGUUGCCAGAACGAGUAGAAGGACUCACAUGAGGAUCACCCAUGUGGUGUCUAAG | – | – | 19.9 nM | 170 nM
8 | AAGAGACAUCAGAAGGGAGCCCGCACGCGCGGCUCAGGAUAUGAGAUCUUAUGUAGUACGACAUGAGGAUCACCCAUGUCCGCG | 37.8 nM | 7.97 nM | – | –
9 | UGGACUGGGCAGAAGGGACAUGAGGAUCACCCAUGUCUUGGGCUACUUCAGUCAGGAUAUGCCCAUUGAAUAUCCGAGCAUCAA | – | – | 13.7 nM | 77.4 nM
10 | AAACAGGCAGGAUAUACAUGAGGAUCACCCAUGUGCAUAAACUGGCUGCGUCCGAAUCGUAGAAGGGCCUGCAU | – | – | 502 nM | 126 nM
11 | AAUAACAGAGGAUAUACUGUUUUAUGUGUUUGUUAUUUUGAACAUGAGGAUCACCCAUGUAGAAGGCUGAGUAA | – | – | 27.8 nM | 28.4 nM
12 | UGAACAAUGUAGAAGGCCCACAUUUAUAUGUAGGGAGGAUAUACAUGAGGAUCACCCAUGUAAAGAGCAAGAGGAUUUGACAGA | – | – | 9.49 nM | 17.6 nM
13 | GCAGCACUUUAAAACAUGAGGAUCACCCAUGUCGAUUGUUAUGAGGAUAUGCAUCGGAUGAAGAUGCAGAAGGCAUUGUGCUGC | 7.36 nM | 6.23 nM | – | –
14 | AUACCUUAUGAGAAGGCGAUCAUGAAACAUGAUCGAGGAUAUCAUGUAAACAUGAGGAUCACCCAUGUAUGGGUAUUAUGGUAU | 57.4 nM | 10.9 nM | – | –
15 | GUCUCACAUGAGGAUCACCCAUGUGAGGAUAUGGAUUCGCUGGCCGUAGCCAGUGGAUCCAGAAGGCGCGUGAU | – | – | 59.1 nM | 58.8 nM
16 | CGGGUCUGAGGAUAUCCAUCCUCAUACAUGAGGAUCACCCAUGUUCACCCUUGGGUUCCCGGAGAAGGCAGUUUUC | – | – | 153 nM | 177 nM
17 | GGACAUGUCGUUUACAUGAGGAUCACCCAUGUCGAUAGACAUGAGGAUAUCGAUACAAAUUGUAUCGAGAAGGCAUGCAUGUCC | 91.2 nM | 23.5 nM | – | –
18 | ACAUGAUCAGGAUAUACAUGAGGAUCACCCAUGUUUAUCAAAAAAGGGCUUUCUACAUGUAGAAGGGAUCUUGU | – | – | 21.8 nM | 39.9 nM
19 | GCUGCAAAGUAAGGAUAUGCCUAGGAAACCUAGGCAGAAGGUACAUGAGGAUCACCCAUGUUAACGCAAAGCGAAUAAAGCAGC | – | – | 18.1 nM | 24.1 nM
20 | ACAUGAGGAUGAGGAUAUUCAUCCAUGAGGAUAGAAGAAGGCAUACAUGAGGAUCACCCAUGUAUACACAUGAGGAUCCCUUAU | – | – | 44.5 nM | 121 nM
21 | AGUCUGCGAGGAUAUACAUGAGGAUCACCCAUGUGCGAAGAACUAGUGAGGUCGAUUGGUAGAAGGCGCGGACA | – | – | 297 nM | 30.3 nM
22 | UCCUUGUCCUGAGGAUAUCCGUGGUUACCUAAAGGAGAAGGCAGGACAUGAGGAUCACCCAUGUACCCAGAAAACGUGCAGAGU | – | – | 234 nM | 126 nM
23 | GUAAGCGACCAGAAGGGUGACAUGAGGAUCACCCAUGUAGAUGUGUUCCCGCUUGGGAACCGUCCACAGGAUAUGGUUGGCUAU | 35.3 nM | 18 nM | – | –
24 | GAAGAUAUAGGAUAUACAUGAGGAUCACCCAUGUGAGUACGCAAGGCUAGAUCGCUUUGUAGAAGGAUAUACCG | – | – | 38.5 nM | 40.8 nM

Row | Sequence | apparent Kd [1] | apparent Kd [2] | apparent Kd [3] | apparent Kd [4]
25 | UGCUAGUCAGGAUAUACGUACAUGUCAUUAGACGUGAAGGGACAUGAGGAUCACCCAUGUAGAAGGGACUAGCU | – | – | 42.4 nM | 149 nM
26 | UCACGGUAUGUAGGAUAUGCAUAGCAUUGCUAUGCAGAAGGACAUGAGGAUCACCCAUGUAUGUAUUCCAUACUAUUCCCGUGU | – | – | 6.18 nM | 6.09 nM
27 | UAAAAUUUACGAGGAUAUCCAAAGGUAGACAUAGGAGAAGGCGUACAUGAGGAUCACCCAUGUACCAAUAAAUGGGUUUCUCAA | – | – | 20.8 nM | 57.8 nM
28 | AAAUUUUGUCAAGGAUAUGUAUUAUUGAUUUGAAAACAUGAGGAUCACCCAUGUAUAUGGUGGGAACAGAAGGUGAAUAAGUAA | – | – | 202 nM | 236 nM
29 | CGAUAGGACAGAGGAUAUACACAUGAGGAUCACCCAUGUGAUUACAAUUCUUAAGAUUCAAACAUGUAGAAGGCUGUCCUAUCG | – | – | 9.25 nM | 17.4 nM
30 | UUCGGCGCAGGAUAUACAGUUUUGUGUUGAAUCGGCGCGGGACAUGAGGAUCACCCAUGUAGAAGGGUGUUGAA | – | – | 682 nM | 470 nM
31 | GGUCCAUCAUGAGGAUAUGGCACCUUAUUGGUGCCAGAAGGCGUGUCUAUAGACAUGAGGAUCACCCAUGUAAUAAAUUGGACC | 614 nM | 49.6 nM | – | –
32 | AGAAACUAGGAGAAGGACAUAUGACCAAGACGAAACAUGAGGAUCACCCAUGUAGGAUAUCCUAGUUUCAGGAUCGUGAGAUCA | – | – | 5.47 nM | 7.97 nM
33 | UUACUGCGAGGAUAUGCGAUCCAGACCAUGAUGUAAUUCCGACAUGAGGAUCACCCAUGUAGAAGGUGCAGUGG | – | – | 22.4 nM | 27.1 nM
34 | UUUAUAAAUUAGAAGGCGUGAUGAAUUACAAUAGACAUGAGGAUCACCCAUGUGUAUUCAUGUCAUGAGGAUAUAGUCAUAUAU | 47.2 nM | 19.4 nM | – | –
35 | ACCUCACAUGAGGAUCACCCAUGUCAGGAUAUUCAAACAGGCGGAACUCCGCCUUCUCGAAGAAGGGACAUUAA | – | – | 16.2 nM | 72.4 nM
36 | GGAUAGGACAGAGGAUAUACCGAUAGGAUCUACUAUCGAAUAAUCCUCACAUGAGGAUCACCCAUGUAGAAGGCUGUCCUAUCG | – | – | 21.3 nM | 143 nM
37 | CGCUAGUCAGGAUAUACGCACAUGUCACCAGACGUGAAGGGACAUGAGGAUCACCCAUGUAGAAGGGACUAGCA | – | – | 87.9 nM | 203 nM
38 | CAGAAGUCAGGAUAUGCAUGGCGGGACUUGCGUCGUGGCGUGCAGAAGGGACAUGAGGAUCACCCAUGUAAAGA | – | – | 52.5 nM | 62.4 nM
39 | UGUGAGUUGAUGUUAGAUAGGAGAACAUGAGGAUCACCCAUGUAGGAUAUUCAAAGACGAAGAUAGAAGAAGGACAUAGGUUUC | – | – | 17.7 nM | 21.5 nM
40 | GAUUGUGAAGGAUAUACUGGAGGAGUGCGAUAGAAGCACGAACAUGAGGAUCACCCAUGUAGAAGGUCAGGAGU | – | – | 34.5 nM | 21.6 nM
41 | GCUGUCGCAUGAGGAUAUGGACAGCUUUGCUGUCCAGAAGGCAUGUCGAUAGACAUGAGGAUCACCCAUGUAGUAAAGACAGCA | 588 nM | 64.6 nM | – | –
42 | CCCGGUCGAGCAGGAUAUAGACCGCGUGCAUUUCCCUCAGAUUGAGACAUGAGGAUCACCCAUGUCUAGAAGGGUUCACCGAAA | – | – | 5.83 nM | 6.93 nM
43 | CCAAACGGAGGAUAUACAAAUUAAGGAAAAAAACGCGAAAAACAUGAGGAUCACCCAUGUAGAAGGCCGAAAAA | – | – | 19.3 nM | 17.9 nM
44 | AAACUCAUGCAGAAGGGACAAACGGGUGGGAUCUGCAUGUGCACAUGAGGAUCACCCAUGUGGUGUCAGGAUAUGCUGGGCACG | – | – | 102 nM | 75.2 nM
45 | AUCAUGUAAGGAUAUCUGACAUGUGACUUCGGUCACUGUUCAGAGAAGGUACAUGAGGAUCACCCAUGUAGAAC | – | – | 76.7 nM | 78.6 nM
46 | AAUAAACUCACAGGAUAUAGCAUAGGUCGCGUGAACUUACAGGCGACGAUGCUAGAAGGGUGACCACAUGAGGAUCACCCAUGU | 892 nM | 172 nM | – | –
47 | UGAUAACAUGUAGGAUAUGCAGCAUUGACCACUGCAGAAGGACAUGAGGAUCACCCAUGUACCCAUACUAUGGGAUCACGCAAU | – | – | 45.9 nM | 195 nM
48 | ACUUAUCAUGUAGGAUAUGCGUGGCGAAGCUAUGCAGAAGGACAUGAGGAUCACCCAUGUUUUAGCGUCUGCGUACAGAUGCGU | – | – | 54 nM | 192 nM
